Activity calls are given as the source filed them. The rule behind the calls is not given here. Peptide text beside a SMILES is read from it. * marks the point of attachment. Cbz = O=C(OCc1ccccc1)*

The subject of test [1] is HeLa. Description: Inhibition of 26S proteasome-mediated IkappaBalpha proteasomal degradation in human HeLa cells at 1 uM after 30 mins using DAPI staining by confocal microscopy analysis. The test is classed as cell-based. A digest of the protocol:
(§1)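 HeLa cells on coverslips in MEM with 10% FBS were pretreated 30 min with 1 μM compound or 0.1% DMSO vehicle, then given 20 ng/mL TNFα for 30 min or left unstimulated. Fixed in paraformaldehyde, permeabilized with Triton, blocked in BSA/Tween. Mouse anti-IκBα (L35A5) 1:250 overnight at 4 °C, then Alexa-labelled secondary; DAPI counterstain. Confocal imaging with quantified IκBα fluorescence intensity; p-value versus vehicle/TNFα.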

Test [2] concerns HeLa. As to the kind of experiment: Inhibition of 20S proteasome in TNFalpha-stimulated human HeLa cells assessed as accumulation of ubiquitinylated cellular proteins at 1 uM after 2 hrs using DAPI staining by fluorescence confocal microscopic analysis. The test is classed as cell-based. In outline: (§2)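 HeLa cells grown on glass coverslips in MEM with 10% FBS and penicillin/streptomycin. Treated 2 h with 1.0 μM compound or 0.1% DMSO vehicle, TNFα 20 ng/mL stimulation for 2 h. Fixed in 4% paraformaldehyde, permeabilized with 0.5% Triton, blocked in 5% BSA/0.05% Tween-20. […] anti-ubiquitin (P4D1) 1:250 overnight at 4 °C, then Alexa546 secondary; DAPI nuclear stain. DIC and confocal imaging, with quantification of ubiquitin fluorescence intensity.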

The subject of test [3] is HeLa. As to the kind of experiment: Inhibition of 20S proteasome in TNFalpha-stimulated human HeLa cells assessed as accumulation of ubiquitinylated cellular proteins at 1 uM after 2 hrs using DAPI staining by DIC image analysis. It counts as cell-based. In outline:
as §2

The species entered for test [4] is Homo sapiens. As to the kind of experiment: Irreversible inhibition of chymotryptic-like of purified human 20S proteasome assessed as Suc-LLVY-AMC substrate at 0.5 to 1 uM. A digest of the protocol: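 Suc-LLVY-AMC 50 μM (Km). AMC fluorescence λex 380/λem 440. Vmax taken from linear portions and plotted against [E]. An irreversible inhibitor intersects the horizontal axis rather than passing through the origin.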

The test system of test [5] is HeLa. As to the kind of experiment: Inhibition of 26S proteasome-mediated IkappaBalpha proteasomal degradation in TNFalpha-stimulated human HeLa cells at 1 uM treated 30 mins before TNFalpha challenge measured after 30 mins using DAPI staining by confocal microscopy analysis. It counts as cell-based. A digest of the protocol:
as §1

The species entered for test [6] is Homo sapiens. As to the kind of experiment: Reversible inhibition of purified human 20S proteasome at pH >7.5. In outline: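 Compound preincubated in assay buffer (50 mM Tris-HCl, 0.03% SDS) at pH 7.5 or 8.0 for varying times before enzyme addition. Residual inhibition of 1 nM purified human 20S proteasome then read by fluorogenic AMC release at 37 °C over 30 min.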

Test [7] is filed under the species Homo sapiens. As to the kind of experiment: Irreversible inhibition of chymotryptic-like of purified human 20S proteasome assessed as Suc-LLVY-AMC substrate at 10 to 50 uM measured after drug washout.
The nature of test [8]: Inhibition of caspase-like of purified human 20S proteasome using Z-LLE-AMC as substrate after 30 mins by fluorescence assay. In outline:
(§3)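 Purified human 20S core at 1 nM in 50 mM Tris-HCl pH 7.5 with 0.03% SDS, 37 °C. Fluorogenic substrate was used at its Km. Released AMC was read at ex 380/em 460 nm every minute for 30 min. The maximal (linear) rate was used to derive IC50. Each value is the mean of three or more independent experiments.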

The nature of test [9]: Inhibition of chymotryptic-like of purified human 20S immunoproteasome.
Test [10] can be described thus: Inhibition of chymotryptic-like of purified human 20S proteasome using Suc-LLVY-AMC as substrate after 30 mins by fluorescence assay. In outline: as §3
Test [11] is described as follows: Inhibition of tryptic-like of purified human 20S proteasome using Boc-LRR-AMC as substrate after 30 mins by fluorescence assay. A digest of the protocol: as §3
The species entered for test [12] is Homo sapiens. As to the kind of experiment: Irreversible inhibition of chymotryptic-like of purified human 20S proteasome assessed as Suc-LLVY-AMC substrate at 1 uM measured after drug washout. In outline: (§4)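 Washout assay. Human 20S proteasome (1 nM) was exposed to vehicle or inhibitor (1 or 10 μM), then assayed for CT-L activity with Suc-LLVY-AMC as in the main assay. The mixture was washed through a 10K centrifugal filter with 500 volumes of reaction buffer. Retentate CT-L activity was compared with the prewash activity.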

The species entered for test [13] is Homo sapiens. As to the kind of experiment: Reversible inhibition of chymotryptic-like of purified human 20S proteasome assessed as Suc-LLVY-AMC substrate at 1 uM measured after drug washout. In outline: as §4

For `NC[C@@H]1[C@H]2CN3C(=O)c4cccn4[C@@H]4NC(N)=N[C@@]43[C@@H]2[C@]2(N=C(N)N[C@H]2O)[C@H]1Cl` [listing 1 of 2 here], the inhibition entry in [1], in test [2], in test [3], in test [4], in [5] and in test [6] was “Active” in each case. In [7], the inhibition entry was “Active”.
As a reminder, the IC50 is the point on the concentration scale where inhibition reaches its midpoint. The low end stands for inhibition by little substance, the high end for a need for much substance. As to `O=C1N[C@H]2n3c(cc(Br)c3Br)C(=O)N3CCC[C@]23N1` (racemic) [DIBROMOPHAKELLSTATIN], the IC50 in [8] was 16.1 µM; in test [9] it was 6.2 µM; in test [10], 11.9 µM; in test [11], over 100 µM.
The corresponding values for `NC1=N[C@]23CCCN2C(=O)c2cc(Br)c(Br)n2[C@@H]3N1` (racemic) [DIBROMOPHAKELLIN] are 27.1 µM, 18.7 µM, 25.3 µM and over 100 µM.
`CC[C@H](C)[C@H](NC(=O)[C@H]([C@@H](C)CC)N(C)C(C)=O)C(=O)N[C@H](C(=O)N[C@@H](CC(C)C)C(=O)[C@@]1(C)CO1)[C@@H](C)O`: the inhibition entry in test [12] was “Active”.
With `NC[C@@H]1[C@H]2CN3C(=O)c4cccn4[C@@H]4NC(N)=N[C@@]43[C@@H]2[C@]2(N=C(N)N[C@H]2O)[C@H]1Cl` (racemic), the IC50 is 3 µM in [8], 4 µM in test [9], 5.5 µM in test [10] and over 100 µM in [11].
In the same order, the values of `O=c1c2cc(Br)c(Br)n2cc2n1CCC2` are over 100 µM, over 100 µM, over 100 µM and over 100 µM.
On to `NC[C@@H]1[C@H]2CN3C(=O)c4cccn4[C@@H]4NC(N)=N[C@@]43[C@@H]2[C@]2(N=C(N)N[C@H]2O)[C@H]1Cl` [listing 2 of 2 here], for which the figures for the IC50 in test [8], in test [9] and in test [10] were 1.6 µM, 2.3 µM and 2.5 µM, respectively.
For `CC(C)C[C@@H](C=O)NC(=O)[C@H](CC(C)C)NC(=O)[C@H](CC(C)C)NC(=O)OCc1ccccc1` (Cbz-Leu-Leu-Leu-aldehyde), in [13], the inhibition entry was “Active”.

For the origin of these results see ChEMBL document CHEMBL2046385, “Palau'amine and related oroidin alkaloids dibromophakellin and dibromophakellstatin inhibit the human 20S proteasome” (J Nat Prod, 2012).
